In ChEMBL document CHEMBL1157301, “N-Methyl-4-hydroxy-2-pyridinone analogues from Fusarium oxysporum” (J Nat Prod, 2006):
≈ marks a conversion by molar mass, not a printed value. Calls of active or inactive are those of the source. The calls are words filed in the database; no cut-off is given here.

Tests used:
Assay type in all cases: functional, organism-based
[1] = system: Mycobacterium intracellulare; assay: Antimycobacterial activity against Mycobacterium intracellular ATCC 23068 at 37 degC after 68 to 72 hrs
In short: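 Modified Franzblau microdilution. Samples in DMSO, serially diluted in 20% DMSO/saline, tested in duplicate. Inoculum in Middlebrook 7H9 broth with OADC and 5% Alamar Blue, pH 7.3. Incubated at 37 °C, 10% CO2, 68–72 h. Fluorescence read at 544ex/590em before and after incubation. IC50 from percent growth versus concentration; MIC is the lowest concentration with no detectable growth. Ciprofloxacin control.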

Candida albicans [2] = assay: Antifungal activity against Candida albicans ATCC 90028 at 37 degC after 18 to 24 hrs
Cryptococcus neoformans = assay: Antifungal activity against Cryptococcus neoformans ATCC 90113 at 30 degC after 68 to 72 hrs
Fusarium verticillioides = assay: Antifungal activity against Fusarium verticillioides up to 1 mg/mL by disk assay
In short: (§1)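 Disk diffusion assay run as described by Alam et al., with captan as positive control; compounds tested up to 1mg/mL.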

Aspergillus fumigatus = assay: Antifungal activity against Aspergillus fumigatus ATCC 90906 at 30 degC after 68 to 72 hrs
Aspergillus flavus = assay: Antifungal activity against Aspergillus flavus up to 1 mg/mL by disk assay; in short: as §1
Candida albicans [3] = assay: Antifungal activity against Candida albicans ATCC 90028 up to 50 ug/mL after 18 to 24 hrs at 37 degC

SMILES	Activity (Fusarium verticillioides)	Activity [1]	Activity (Candida albicans [2])	Activity (Cryptococcus neoformans)	Activity (Aspergillus fumigatus)	Activity (Aspergillus flavus)	IC50 (Aspergillus fumigatus) [µg/mL]	also measured
CC[C@H](C)[C@H]1C(=O)O[C@H](C(C)C)C(=O)N(C)[C@@H](C(C)C)C(=O)O[C@H](C(C)C)C(=O)N(C)[C@@H](C(C)C)C(=O)O[C@H](C(C)C)C(=O)N1C [ENNIATIN B1]								IC50 [1]: 15 µg/mL (≈ 22.9 µM); IC50 (Candida albicans [2]): 2 µg/mL (≈ 3.06 µM); MIC (Candida albicans [2]): 6.25 µg/mL (≈ 9.56 µM); IC50 (Cryptococcus neoformans): 9 µg/mL (≈ 13.8 µM); MIC (Cryptococcus neoformans): 25 µg/mL (≈ 38.2 µM)
CCC(C)CC(C)/C=C(\C)[C@@H]1O[C@H](c2c(O)c([C@@]3(O)CCC(OC)(OC)C[C@@H]3O)cn(C)c2=O)CC[C@H]1C (stereo not given in full)	inactive	inactive	inactive	inactive	inactive	inactive		
CCC(C)CC(C)/C=C(\C)[C@@H]1O[C@H](c2c(O)c([C@@]3(O)CCC(=O)C[C@H]3O)cn(C)c2=O)CC[C@H]1C (stereo not given in full)	inactive					inactive	35 (≈ 71.5 µM)	
O=C(O)c1cn(C2CC2)c2cc(N3CCNCC3)c(F)cc2c1=O [CIPROFLOXACIN]								MIC [1]: 0.63 µg/mL (≈ 1.9 µM)
C[C@@H]1[C@H](O)[C@@H](C)/C=C/C=C/C=C/C=C/C=C/C=C/C=C/[C@H](O[C@@H]2O[C@H](C)[C@@H](O)[C@H](N)[C@@H]2O)C[C@@H]2O[C@](O)(C[C@@H](O)C[C@@H](O)[C@H](O)CC[C@@H](O)C[C@@H](O)CC(=O)O[C@H]1C)C[C@H](O)[C@H]2C(=O)O [AMPHOTERICIN B]							0.91 (≈ 0.985 µM)	
COC[C@H]1OC(=O)c2coc3c2[C@@]1(C)C1=C(C3=O)[C@@H]2CCC(=O)[C@@]2(C)C[C@H]1OC(C)=O [WORTMANNIN]								IC50 (Candida albicans [2]): 0.25 µg/mL (≈ 0.584 µM); MIC (Candida albicans [2]): 0.78 µg/mL (≈ 1.82 µM)
CCC(C)CC(C)/C=C(\C)[C@@H]1O[C@H](c2c(O)c(-c3ccc(O)cc3)c[nH]c2=O)CC[C@H]1C (stereo not given in full)	inactive	inactive	inactive	inactive	inactive	inactive		
CCC(C)CC(C)/C=C(\C)C1OC(c2c(O)c([C@]3(O)CCC(=O)C[C@@H]3O)cn(C)c2=O)CC[C@@H]1C (stereo not given in full)	inactive					inactive	2 (≈ 4.08 µM)	Activity (Candida albicans [3]): inactive; IC50 (Cryptococcus neoformans): 35 µg/mL (≈ 71.5 µM)
CCC(C)CC(C)/C=C(\C)[C@@H]1O[C@H](c2c(O)c(-c3ccc(O)cc3)cn(C)c2=O)CC[C@H]1C (stereo not given in full)	inactive	inactive	inactive	inactive	inactive	inactive		
